Laboratory results taken from ChEMBL document CHEMBL4364240, “Tetracyclines as Inhibitors of Pre-microRNA Maturation: A Disconnection between RNA Binding and Inhibition” (ACS Med Chem Lett, 2019).
Calls of active or inactive are those of the source. The calls are words filed in the database; no cut-off is given here.

Legend:
[1] = target: microRNA 21; assay: Inhibition of Dicer mediated biotinylated pre-miRNA-21 (unknown origin) maturation preincubated for 15 mins followed by pre-miRNA-21 addition and measured after 5 hrs by cat-ELCCA; assay type: nucleic-acid assay
Method in brief: (§1)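 Dose-response cat-ELCCA in which Dicer is in excess over the biotinylated pre-miRNA substrate to ensure adequate signal-to-background. IC50 values are derived from the inhibition curves and reported as 95% confidence intervals.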

[2] = Inhibition of biotinylated pre-let-7d microRNA (unknown origin) maturation preincubated for 15 mins followed by Pre-let-7d addition and measured after 5 hrs by cat-ELCCA; method in brief: as §1
[3] = target: microRNA 21; assay: Binding affinity to biotinylated pre-miRNA-21 (unknown origin) by SPR analysis; assay type: nucleic-acid assay
[4] = system: microRNA 21; assay: Inhibition of Dicer mediated 5'-biotinylated PEG linked pre-miRNA-21 (unknown origin) maturation; assay type: nucleic-acid assay
[5] = system: microRNA 21; assay: Inhibition of Dicer mediated biotinylated pre-miRNA-21 (unknown origin) maturation at 1 mM measured after 15 mins by cat-ELCCA relative to control; assay type: nucleic-acid assay
Method in brief: (§2)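 Single-point cat-ELCCA screen at 1.0 mM compound. Recombinant Dicer is used in excess over the pre-miRNA substrate to give enough signal-to-background. The read-out is percent inhibition of processing.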

[6] = Inhibition of biotinylated pre-let-7d (unknown origin) maturation at 1 mM preincubated for 15 mins followed by Pre-let-7d addition and measured after 5 hrs by cat-ELCCA; method in brief: as §2
[7] = Binding affinity to biotinylated pre-let-7d microRNA (unknown origin) by SPR analysis
[8] = system: microRNA 21; assay: […] miR-21 RNA in human HeLA cells transfected with pmirGLO empty vector incubated for 48 hrs by Dual-Glo luciferase assay; assay type: cell-based
[9] = system: microRNA 21; assay: […] miR-21 RNA in human HeLA cells transfected with pmir21 vector incubated for 48 hrs by Dual-Glo luciferase assay; assay type: cell-based
[10] = system: microRNA 21; assay: Inhibition of Dicer mediated biotinylated pre-miRNA-21 (unknown origin) maturation in presence of 1 to 3 mM MgCl2 preincubated for 15 mins followed by pre-miRNA-21 addition and measured after 5 hrs by cat-ELCCA; assay type: nucleic-acid assay
[11] = system: microRNA 21; assay: Inhibition of Dicer mediated biotinylated pre-miRNA-21 (unknown origin) maturation in presence of 1;1 ratio of CaCl2 and MgCl2 preincubated for 15 mins followed by pre-miRNA-21 addition and measured after 5 hrs by cat-ELCCA; assay type: nucleic-acid assay
[12] = system: Escherichia coli; assay: Inhibition of Escherichia coli RNase 3 dsRBD assessed as inhibition of pre-miRNA-21 maturation incubated for 0.5 to 1 hr

| Compound | IC50 [1] [µM] | inhibition [5] | IC50 ([2]; read-out: IC50) [µM] | also measured |
| --- | --- | --- | --- | --- |
| O=c1nc(/C=C/c2ccc(O)c(O)c2)oc2ccccc12 | 692 | – | – | IC50 [2]: Not Active |
| CN1c2ccccc2C(C)(C)C12C=Cc1cc(O)ccc1O2 (centres undefined) | 15 | – | – | IC50 [2]: Not Active |
| CN1CCN(c2ccc3nc(-c4ccc5nc(-c6ccc(O)cc6)[nH]c5c4)[nH]c3c2)CC1 | – | – | – | Kd ([3]; read-out: Kd): 0.1 to 0.7 µM |
| CC(=O)Oc1cccc2c1C(=O)C1=C(O)[C@]3(OC(C)=O)C(=O)C(C(N)=O)=C(O)[C@@H](N(C)C)[C@@H]3[C@@H](OC(C)=O)[C@@H]1[C@]2(C)OC(C)=O | – | – | – | inhibition [4]: Active |
| CN(C)[C@@H]1C(O)=C(C(N)=O)C(=O)[C@@]2(O)C(O)=C3C(=O)c4c(O)ccc(Cl)c4[C@@H](O)[C@H]3C[C@@H]12 | – | 40 to 100% | – | – |
| CN(C)c1cc(NC(=O)CNC(C)(C)C)c(O)c2c1C[C@H]1C[C@H]3[C@H](N(C)C)C(O)=C(C(N)=O)C(=O)[C@@]3(O)C(O)=C1C2=O | – | 40 to 100% | – | – |
| CN1CCN(c2ccc3[nH]c(-c4ccc5[nH]c(-c6ccc(O)cc6)nc5c4)nc3c2)CC1 | – | inactive | – | inhibition [6]: inactive |
| Cc1c2c(c(O)c3c(O)cccc13)C(=O)[C@]1(O)C(=O)C(C(N)=O)=C(O)[C@@H](N(C)C)[C@@H]1C2 | – | 40 to 100% | – | – |
| C[C@H]1c2cccc(O)c2C(=O)C2=C(O)[C@]3(O)C(=O)C(C(N)=O)=C(O)[C@@H](N(C)C)[C@@H]3[C@@H](O)[C@@H]21 [DOXYCYCLINE] | 433 to 1410 | 40 to 100% | 433 to 1300 | – |
| NC[C@@H]1O[C@H](O[C@H]2[C@@H](O)[C@H](O[C@@H]3[C@@H](O)[C@H](N)C[C@H](N)[C@H]3O[C@H]3O[C@H](CN)[C@@H](O)[C@H](O)[C@H]3N)O[C@@H]2CO)[C@H](N)[C@@H](O)[C@@H]1O [FRAMYCETIN] | – | inactive | – | Kd ([3]; read-out: Kd): 0.1 to 0.7 µM; inhibition [6]: inactive |
| NC(=O)C1=C(O)C[C@@H]2C[C@@H]3Cc4cccc(O)c4C(=O)C3=C(O)[C@]2(O)C1=O [INCYCLINIDE] | 358 to 469 | – | 383 to 775 | Kd [3]: Not Active; Kd [7]: Not Active; inhibition [1]: Dose-dependent effect; inhibition [2]: Dose-dependent effect |
| NC[C@H]1O[C@H](O[C@H]2[C@H](O)[C@@H](O[C@H]3O[C@H](CO)[C@@H](O)[C@H](N)[C@H]3O)[C@H](N)C[C@@H]2N)[C@H](O)[C@@H](O)[C@@H]1O [KANAMYCIN] | – | inactive | – | Kd ([3]; read-out: Kd): 0.1 to 0.7 µM; inhibition [6]: inactive |
| CN(C)[C@@H]1C(O)=C(C(N)=O)C(=O)[C@@]2(O)C(O)=C3C(=O)c4c(O)cccc4[C@@](C)(O)[C@H]3[C@H](O)[C@@H]12 [OXYTETRACYCLINE] | 200 to 918 | 40 to 100% | 431 to 1020 | – |
| CN[C@@H]1[C@H](O[C@H]2[C@H](O[C@H]3[C@H](O)[C@@H](O)[C@H](N=C(N)N)[C@@H](O)[C@@H]3N=C(N)N)O[C@@H](C)[C@]2(O)C=O)O[C@@H](CO)[C@H](O)[C@H]1O [STREPTOMYCIN] | – | inactive | – | Kd ([3]; read-out: Kd): 0.1 to 0.7 µM; inhibition [6]: inactive |
| CN(C)[C@@H]1C(O)=C(C(N)=O)C(=O)[C@@]2(O)C(O)=C3C(=O)c4c(O)cccc4[C@@](C)(O)[C@H]3C[C@@H]12 [TETRACYCLINE] | 434 to 1000 | 40 to 100% | 421 to 865 | Activity [8]: inactive; Activity [9]: inactive |

More lines, main results first:

| IC50 [1] [µM] | inhibition [5] | IC50 ([2]; read-out: IC50) [µM] | Compound | also measured |
| --- | --- | --- | --- | --- |
| 148 | – | – | COc1ccc(-c2cc(-c3cc(OC)ccc3O)[nH]n2)cc1 | IC50 [2]: Not Active |
| 229 | – | – | Nc1ccc(-c2nc3cc(-c4nc5ccccc5o4)ccc3[nH]2)cc1 | IC50 [2]: Not Active |
| 398 | – | – | Oc1ccc(-c2csc(Cc3c[nH]c4ccccc34)n2)cc1O | IC50 [2]: Not Active |
| 645 | – | – | O=c1oc2c(-c3cccc(Cl)c3)cc(O)cc2s1 | IC50 [2]: Not Active |
| – | 40 to 100% | – | CN(C)[C@H]1C(O)=C(C(N)=O)C(=O)[C@@]2(O)C(O)=C3C(=O)c4c(O)cccc4[C@@](C)(O)[C@H]3C[C@@H]12 | – |
| 155 to 274 | 40 to 100% | 237 to 307 | CN(C)[C@@H]1C(O)=C(C(N)=O)C(=O)[C@@]2(O)C(O)=C3C(=O)c4c(O)ccc(Cl)c4[C@@](C)(O)[C@H]3C[C@@H]12 [CHLORTETRACYCLINE] | – |
| 62 to 196 | 40 to 100% | 80 to 240 | C=C1c2c(Cl)ccc(O)c2C(=O)C2=C(O)[C@]3(O)C(=O)C(C(N)=O)=C(O)[C@@H](N(C)C)[C@@H]3[C@@H](O)[C@H]12 [MECLOCYCLINE] | Kd ([3]; read-out: Kd): 2.1 µM; Kd ([7]; read-out: Kd): 5.8 µM; Activity [8]: inactive; Activity [9]: inactive |
| 56 to 437 | 40 to 100% | 97 to 749 | C=C1c2cccc(O)c2C(=O)C2=C(O)[C@]3(O)C(=O)C(C(N)=O)=C(O)[C@@H](N(C)C)[C@@H]3[C@@H](O)[C@H]12 [METHACYCLINE] | Kd ([3]; read-out: Kd): 9.9 µM; Kd ([7]; read-out: Kd): 17 µM; inhibition [10]: Active; inhibition [11]: Active; inhibition [12]: Active; Activity [8]: inactive; Activity [9]: inactive |
| 305 to 539 | 40 to 100% | 437 to 744 | CN(C)c1ccc(O)c2c1C[C@H]1C[C@H]3[C@H](N(C)C)C(O)=C(C(N)=O)C(=O)[C@@]3(O)C(O)=C1C2=O [MINOCYCLINE] | – |
